The record followed here is ChEMBL document CHEMBL1135691, “Synthesis of novel N-1 (allyloxymethyl) analogues of 6-benzyl-1-(ethoxymethyl)-5-isopropyluracil (MKC-442, emivirine) with improved activity against HIV-1 and its mutants” (J Med Chem, 2002).

Each structure is given as a SMILES string. Values joined by “and” are separate entries in the source; they are usually repeats but may differ in a detail not shown here. Equal values may be shown once. Where a name gives a salt, the structure may show the parent alone. Bounds are passed on as bounds.

The subject of one data set is MT4. Kind of data set: (§1) Cytotoxic dose required to reduce the viability of normal uninfected MT-4 cells by 50%. It counts as functional, Homo sapiens. The settings on record: read-out: CD50 (the source's name).
Data set [1] in a line: Selective index (CD50 compared to ED50 against HIV-1 IIIB strain). Type of data set: functional. Put shortly: (§2)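 Ratio of CD50 to ED50. Both values come from 6-day MT-4 MTT assays: uninfected cultures for cytotoxicity, and cultures infected at MOI 0.005 with the named wild-type strain for antiviral effect. Each value was interpolated from inhibition–concentration plots and is the mean of three experiments.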

Data set [2] relates to Human immunodeficiency virus 1. Nature of the data set: Inhibition of HIV-1 IIIB replication in MT-4-infected wild type cells. It counts as functional. The settings on record: read-out: ED50 (the source's name). Put shortly: (§3)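 MT-4 cells infected with wild-type HIV-1 (IIIB, H9-propagated stock, or HxB2 clone) at MOI 0.005 and cultured 6 days in RPMI 1640 with 10% heat-inactivated FCS and compound dilutions. Infected and uninfected controls without compound run in parallel. Virus expression measured indirectly by MTT. EC50 interpolated from inhibition–concentration plots. Mean of three experiments.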

Data set [3] concerns Human immunodeficiency virus 1. Kind of data set: Effective concentration required to achieve 50% inhibition of HIV-1 multiplication in MT-4-infected Y181C+K103N strain. It counts as functional. The settings on record: read-out: ED50 (the source's name). Put shortly: (§4)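 NNRTI-resistant HIV-1 strains infected MT-4 cells at 0.005 MOI. Cells were cultured with serial compound dilutions in RPMI 1640 with 10% heat-inactivated FCS and antibiotics for 6 days, alongside infected and uninfected no-compound controls. Viral expression was quantified indirectly by MTT assay. EC50 was interpolated from percent-inhibition versus concentration plots. Values are means of three separate experiments.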

Data set [4] relates to Human immunodeficiency virus 1. Nature of the data set: Effective concentration required to achieve 50% inhibition of HIV-1 multiplication in MT-4-infected K103N strain. It counts as functional. To be noted: read-out: ED50 (the source's name). Put shortly: as §4
Data set [5] concerns Human immunodeficiency virus 1. Nature of the data set: (§5) Effective concentration required to achieve 50% inhibition of HIV-1 multiplication in MT-4-infected Y181C strain. To be noted: read-out: ED50 (the source's name). It counts as functional. Put shortly:
as §4

Data set [6] concerns Human immunodeficiency virus 1. Kind of data set: Effective concentration required to achieve 50% inhibition of HIV-1 multiplication in MT-4-infected wild type cells. Type of data set: functional. The settings on record: read-out: ED50 (the source's name). In short, it runs like this:
as §3

Data set [7] can be described thus: (§6) Selective index as the ratio of CD50 to that of ED50 against HIV-1 HxB2 strain. Type of data set: functional. Put shortly: as §2
Data set [8] relates to Human immunodeficiency virus 1. The data set is described as §5. It counts as functional. The settings on record: read-out: ED50 (the source's name). In short, it runs like this:
as §4
This is another data set of the same source.

The nature of data set [9]: as §1. It counts as cell-based, MT4. To be noted: human, read-out: CD50 (the source's name).
Data set [10] can be described thus: as §6. In short, it runs like this: as §2
Data set [11] can be described thus: Selective index as the ratio of CD50 to that of ED50 against HIV-1 IIIB strain. In short, it runs like this:
as §2

Regarding `C=CCOCn1c(Cc2cccc3ccccc23)c(CC)c(=O)[nH]c1=O`, in the data set on MT4 (Homo sapiens, MT4), the CC50 came out at 32000 nM. Besides, in [1], the SI was determined as 32. For the same compound, the EC50 in data set [2] was found to be 1000 nM.

As for `C=CCOCn1c(Cc2cc(C)cc(C)c2)c(CC)c(=O)[nH]c1=O`, the EC50 in data set [3] turned out to be 10000 nM; in data set [4], 20 nM; in [5] it was 320 nM; in [6] it was 0.02 nM; in data set [2] it was 4 nM; in data set [8], 70 nM. The CC50 is 100000 nM in the data set on MT4 (Homo sapiens, MT4) and over 100000 nM in the data set on MT4. The SI in [1] was 25000; in [7], over 5e+06.

Regarding `C=C(C)COCn1c(Cc2cccc3ccccc23)c(CC)c(=O)[nH]c1=O`, the CC50 with MT4 (Homo sapiens, MT4) was 35000 nM. In data set [1], this compound yielded an SI of 35. For the same compound, the EC50 in [2] is 1000 nM.

On to `CCc1c(Cc2cccc3ccccc23)n(COCC=C(C)C)c(=O)[nH]c1=O`, for which the CC50 in the data set with MT4 (Homo sapiens, MT4) is over 100000 nM. The compound also returned an SI in data set [1] of over 333. In addition, the EC50 in data set [2] came out at 300 nM.

Turning to `CC(C)=CCOCn1c(Cc2cc(C)cc(C)c2)c(C(C)C)c(=O)[nH]c1=O`, the EC50 in data set [3] came to 28000 nM; in data set [5], 19000 nM; in data set [2], 0.2 nM. Further, in the data set on MT4 (Homo sapiens, MT4), the CC50 is over 100000 nM. In [1], this compound displayed an SI of over 500000.

Turning to `Cc1ccnc2c1NC(=O)c1cccnc1N2C1CC1` [NEVIRAPINE], the EC50 is over 100000 nM in [3]; 4300 nM in [4]; over 100000 nM in [5]; 570 nM in data set [6]; 380 nM in data set [2]; 22000 nM in data set [8]. For the same compound, in the data set on MT4 (Homo sapiens, MT4), the CC50 was over 100000 nM. Moreover, the SI in [1] was over 263; in data set [7], over 175.

For `O=C1Nc2ccc(Cl)cc2[C@@](C#CC2CC2)(C(F)(F)F)O1` [EFAVIRENZ], the EC50 stood at 2700 nM in data set [3]; 350 nM in data set [4]; 40 nM in data set [6]; 10 nM in [2]; 40 nM in data set [8]. Besides, the CC50 in the data set on MT4 (Homo sapiens, MT4) was over 100000 nM.

For the compound `C=C(C)COCn1c(Cc2cc(C)cc(C)c2)c(CC)c(=O)[nH]c1=O`, the EC50 in data set [3] stood at 28000 nM; in [4], 2200 nM; in [5] it was 360 nM; in data set [6] it was 8 nM; in data set [2] it was 2.5 nM; in data set [8] it was 4000 nM. Moreover, in the data set with MT4 (Homo sapiens, MT4), the CC50 was over 100000 nM. For the same compound, the results for the SI in data set [1] and in data set [7] were over 40000 and over 12500, respectively.

In the case of `CC(C)Nc1cccnc1N1CCN(C(=O)c2cc3cc(NS(C)(=O)=O)ccc3[nH]2)CC1` [DELAVIRDINE MESYLATE], the EC50 in data set [3] was over 100000 nM; in data set [4] it was 3000 nM; in [5], over 100000 nM; in data set [6] it was 190 nM; in data set [2], 60 nM; in [8], 4500 nM. Moreover, the CC50 in the data set with MT4 (Homo sapiens, MT4) was 42000 nM; in the data set with MT4, over 42000 nM. The SI in [1] is 700; in data set [7] it was over 221.

Turning to `CCc1c(Cc2cc(C)cc(C)c2)n(COCC=C(C)C)c(=O)[nH]c1=O`, the EC50 in data set [3] was over 100000 nM; in data set [4], 90 nM; in [5] it was 340 nM; in [6], 0.02 nM; in data set [2], 0.3 nM; in [8], 450 nM. For the same compound, the CC50 in the data set on MT4 (Homo sapiens, MT4) was 36000 nM; in the data set with MT4, 61000 nM. In addition, the results for the SI in data set [1] and in data set [7] were 120000 and 3.03e+06, respectively.

As for `C#CCOCn1c(Cc2ccccc2)c(C(C)C)c(=O)[nH]c1=O`, the EC50 in [3] is over 100000 nM; in [5] it was over 100000 nM; in [2], 7 nM. In addition, in the data set with MT4 (Homo sapiens, MT4), the CC50 is over 100000 nM. In addition, in data set [1], the SI is over 14300.

Regarding `C=CCOCn1c(Cc2cc(C)cc(C)c2)c(C(C)C)c(=O)[nH]c1=O`, the EC50 was over 100000 nM in [3], over 100000 nM in data set [5] and 0.2 nM in [2]. For the same compound, in the data set on MT4 (Homo sapiens, MT4), the CC50 worked out at 30000 nM. Also, in data set [1], the SI turned out to be 150000.

Turning to `CC(C)=CCOCn1c(Cc2ccccc2)c(C(C)C)c(=O)[nH]c1=O`, the CC50 in data set [9] was determined as 32000 nM; with MT4 (Homo sapiens, MT4), 34000 nM. Besides, the EC50 in [3] is over 100000 nM; in data set [4] it was 3800 nM; in [5] it was over 100000 nM; in data set [6], 30 nM; in data set [2], 30 nM; in data set [8] it was over 100000 nM. For the same compound, the SI in [1] is 1070; in data set [7] it was 1120.

Consider `C=C(C)COCn1c(Cc2cc(C)cc(C)c2)c(C(C)C)c(=O)[nH]c1=O`, for which the EC50 was 26000 nM in data set [3], 15000 nM in [5] and 0.15 nM in data set [2]. For the same compound, the CC50 in the data set with MT4 (Homo sapiens, MT4) was over 100000 nM. Also, the SI in [1] was over 667000.

Take `C=CCOCn1c(Cc2ccccc2)c(C(C)C)c(=O)[nH]c1=O`: the EC50 in [3] is over 100000 nM; in data set [4], 900 nM; in data set [5] it was 100000 nM; in data set [6], 3 nM; in data set [2], 4 nM; in data set [8] it was 3300 nM. Also, in the data set with MT4 (Homo sapiens, MT4), the CC50 is over 100000 nM. Also, the SI in data set [1] is over 25000; in data set [7], over 33300.

For the compound `C=C(C)COCn1c(Cc2ccccc2)c(C(C)C)c(=O)[nH]c1=O`, the EC50 in [3] was over 100000 nM; in data set [4], over 100000 nM; in data set [5] it was over 100000 nM; in [6], 50 nM; in data set [2] it was 280 nM; in [8], over 100000 nM. The SI in data set [10] was over 2000; in data set [11], 142. In addition, the CC50 in the data set on MT4 is 40000 nM and > 100000 nM.

`C#CCOCn1c(Cc2cc(C)cc(C)c2)c(CC)c(=O)[nH]c1=O`: the figures for the EC50 in data set [3], in data set [5] and in [2] were 3000 nM, over 100000 nM and 3 nM, respectively. The CC50 with MT4 (Homo sapiens, MT4) is over 100000 nM. Besides, the SI in [1] was over 33300.
